# Bioassay records: PubChem, The Scripps Research Institute Molecular Screening Center
# PLCb3 inh: human PLC-beta3 inhibitors, primary screen, biochemical, fluorescence | Purified PLC-beta3, fluorogenic substrate | inhibition, % at 12.2 µM | hit rate 0.18% among 370,000; in the data active means inhibition above about 11%
# Target sequence (Q01970 whole entry, looked up): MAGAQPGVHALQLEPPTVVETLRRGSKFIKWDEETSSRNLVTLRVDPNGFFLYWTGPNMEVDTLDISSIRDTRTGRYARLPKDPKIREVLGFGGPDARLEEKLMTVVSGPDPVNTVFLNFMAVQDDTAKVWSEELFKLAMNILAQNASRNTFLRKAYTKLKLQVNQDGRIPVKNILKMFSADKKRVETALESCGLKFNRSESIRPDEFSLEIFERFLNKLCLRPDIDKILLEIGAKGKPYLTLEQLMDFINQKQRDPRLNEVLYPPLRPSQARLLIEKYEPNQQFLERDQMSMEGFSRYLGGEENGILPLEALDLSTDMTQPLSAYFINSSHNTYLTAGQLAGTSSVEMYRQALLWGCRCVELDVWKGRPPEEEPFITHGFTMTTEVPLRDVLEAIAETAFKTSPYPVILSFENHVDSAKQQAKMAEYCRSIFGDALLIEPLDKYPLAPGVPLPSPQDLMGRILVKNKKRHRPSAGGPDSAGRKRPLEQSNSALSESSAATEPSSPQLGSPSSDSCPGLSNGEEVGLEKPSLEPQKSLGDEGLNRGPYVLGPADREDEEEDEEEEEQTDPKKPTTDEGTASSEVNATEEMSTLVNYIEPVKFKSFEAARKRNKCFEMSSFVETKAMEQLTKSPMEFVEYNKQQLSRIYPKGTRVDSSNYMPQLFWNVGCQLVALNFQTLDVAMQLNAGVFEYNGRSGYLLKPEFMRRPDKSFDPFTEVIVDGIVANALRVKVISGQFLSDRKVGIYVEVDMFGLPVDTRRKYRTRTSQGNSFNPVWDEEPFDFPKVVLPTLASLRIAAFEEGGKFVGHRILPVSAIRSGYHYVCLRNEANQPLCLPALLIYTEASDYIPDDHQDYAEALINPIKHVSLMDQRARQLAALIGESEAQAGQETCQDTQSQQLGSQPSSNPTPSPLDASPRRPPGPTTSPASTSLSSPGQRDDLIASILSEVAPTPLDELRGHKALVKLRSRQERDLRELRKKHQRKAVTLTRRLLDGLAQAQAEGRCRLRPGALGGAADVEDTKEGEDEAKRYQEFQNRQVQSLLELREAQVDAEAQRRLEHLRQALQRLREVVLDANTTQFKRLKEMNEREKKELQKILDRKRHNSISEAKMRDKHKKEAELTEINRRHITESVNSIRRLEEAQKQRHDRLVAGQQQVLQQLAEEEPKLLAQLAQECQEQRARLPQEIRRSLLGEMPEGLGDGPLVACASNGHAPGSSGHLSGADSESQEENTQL
# ADAM17 inh: ADAM17 inhibitors, primary screen, biochemical, QFRET. Disintegrin and metalloproteinase domain-containing protein 17 (Homo sapiens), P78536. recombinant ADAM17, EDANS/DABCYL FRET peptide cleavage. inhibition, % at 6.95 µM. hit rate 0.83% among 370,000. AID 720648, 2013;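 active means inhibition above the mean of compounds lying between control limits plus 3 SD, set per campaign, cut at about 8.5% in these data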
# DDE Tn6 FP inh: inhibitors of Tn6 peptide binding to fibrin DD(E), primary screen, biochemical, fluorescence polarization, human fibrin, Tn6 probe; Fibrinogen beta chain (Homo sapiens), P02675; Fibrin DD(E) TRITC-Tn6 fluorescence polarization displacement; inhibition, % at 8.3 µM; hit rate 0.21% among 370,000; AID 720509, 2013;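 active means inhibition above a per-campaign cutoff: mean of compounds within control limits plus 3 SD, cut at about 15% in these data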
# DDE Tn7 FP inh: inhibitors of Tn7 peptide binding to fibrin DD(E), primary screen, biochemical, fluorescence polarization, human fibrin, Tn7 probe; Fibrinogen beta chain (Homo sapiens), P02675; FP displacement of FITC-Tn7 peptide from fibrin DD(E); 0% = median of compound wells per plate; inhibition, % at 8.3 µM; hit rate 0.13% among 370,000; AID 720508, 2013;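 active means inhibition above the mean of compounds falling within the control limits plus 3 SD of them, cut at about 14% in these data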
#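 Assay system: Human clot-derived fibrin DD(E) complex | Buffer or medium: Tris/NaCl/CaCl2 buffer, pH 7.8 | Repeats: One replicate per compound | Benchmarks: Aha-Tn7 high control | Measure: % inhibition scaled between sample-field median and high-control FP | Schedule: 10 min plus 3 h, room temperature | Signal: Fluorescence polarization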
# PLC-gamma1 inh: PLC-gamma1 enzyme inhibitors, primary screen, biochemical, fluorescence, purified enzyme | AID 720700, 2013 | fluorogenic substrate | inhibition, % at 12.2 µM | hit rate 0.84% among 370,000; in the data active means inhibition above about 9.5%
# ADAM10 inh: human ADAM10 inhibitors, primary screen, biochemical, QFRET, HTS. Disintegrin and metalloproteinase domain-containing protein 10 (Homo sapiens), O14672. recombinant ADAM10, EDANS/DABCYL FRET peptide cleavage, 3 h. inhibition, % at 7 µM. hit rate 0.62% among 370,000. AID 720582, 2013;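 active means inhibition above a per-campaign cutoff equal to the mean of compounds falling between control-based bounds plus 3 SD, cut at about 20% in these data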
# ADAM10 ctr: ADAM10 inhibitors, counter-screen for ADAM17 exosite inhibitor project, biochemical, FRET, human ADAM10; shares compounds with ADAM17 inh; recombinant ADAM10, EDANS/DABCYL FRET peptide cleavage, 3 h; inhibition, % at 6.95 µM; hit rate 47% among 2,900; AID 743256, 2014;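 active means mean inhibition over the triplicate runs exceeds the activity threshold set in the earlier primary screen, cut at about 20% in these data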
# ADAM17 confirm: ADAM17 inhibitors, hit retest, confirmation, biochemical, QFRET peptide cleavage; shares compounds with ADAM17 inh; recombinant ADAM17, EDANS/DABCYL QFRET peptide cleavage; inhibition, % at 6.95 µM; hit rate 65% among 2,900;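 active means mean inhibition across replicates above the hit cutoff set in the primary screen, cut at about 8.5% in these data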
# Hits are given with their value; . = inactive; / = not tested or not shown. Rows were chosen to be rich in hits. Some 2.3% of all compounds tested hit in one or more screens of this group.
SMILES,PLCb3 inh,ADAM17 inh,DDE Tn6 FP inh,DDE Tn7 FP inh,PLC-gamma1 inh,ADAM10 inh,ADAM10 ctr,ADAM17 confirm
Cc1nc(N2CCN(C(=O)COc3ccccc3C)CC2)c2c3c(sc2n1)CCCC3,.,.,.,.,.,.,/,/
CN(C)/C=C/C(=O)c1ccc([N+](=O)[O-])c(CS(=O)(=O)c2ccccc2)c1,.,9.3,.,.,.,.,.,8.7
Cc1ccc(C2=NNC(=O)C(P(=O)(c3ccccc3)c3ccccc3)C2)cc1 (centres undefined),.,9.4,.,.,.,.,.,.
CCOC(=O)N1CCN(S(=O)(=O)c2ccc(C(=O)NNc3nc4c(C)cc(C)cc4s3)cc2)CC1,.,9.7,.,.,.,.,29,23
CC1CCCN(C(=O)COC(=O)Cc2ccc(Cl)cc2)C1 (centres undefined),.,.,.,.,.,.,/,/
CC(COc1cccc(F)c1)CN1CCC(C(O)(c2ccccc2)c2ccccc2)CC1 (centres undefined),.,9.8,.,.,.,.,.,.
Cc1ccc(CN[C@@H]2CC[C@@]34CCCN3C(=O)CCC[C@H]4C2)cc1,.,.,.,.,.,.,/,/
Cc1cc(C)n2nc(-c3cnn(C)c3C(F)(F)F)c(Cl)c2n1,.,.,.,.,.,.,/,/
Cc1ccc(NC(=O)CS(=O)CC(=O)N(c2ccccc2F)C(C)C(=O)NC2CCCC2)cc1 (centres undefined),.,.,.,.,.,.,/,/
CC(C)(C)N1Cc2nnn(Cc3ccccc3)c2-c2ccccc2S1(=O)=O,.,.,.,.,.,.,/,/
CC(=O)c1ccccc1OCC(O)CN1CCN(C(c2ccccc2)c2ccccc2)CC1 (centres undefined),.,11.2,.,.,.,.,.,.
Cn1cccc1C(=O)NC(=O)COC(=O)CC12CC3CC(CC(Br)(C3)C1)C2,.,.,.,.,.,.,/,/
COc1ccc(C)cc1NC(=O)CSc1nnc(COc2ccc(C)cc2)n1Cc1ccco1,.,10.8,.,.,.,.,25.9,14.7
C=CC[C@@H](CC(=O)N[C@H](CO)Cc1ccccc1)C(=O)N[C@H](COC(=O)[C@@H](CC=C)CC(=O)OC(C)(C)C)Cc1ccccc1,.,9.6,.,.,.,.,.,.
CCCOC(=O)c1ccc(Oc2c(-c3ccc(OCC)cc3O)n[nH]c2C)cc1,.,9.8,.,.,.,.,24,15
COc1ccc(C=Nn2c(-c3ccccc3F)n[nH]c2=S)cc1OCc1ccccc1,.,.,.,.,.,.,/,/
CCOC(=O)[C@]12CCCC=C1N(CCc1ccc(OC)c(OC)c1)C(=O)[C@H](CC(=O)NCc1ccccc1)C2,.,.,.,.,.,.,/,/
COC(=O)CN1CCN(C(=O)c2nocc2C)CC1,.,.,.,.,.,.,/,/
CCc1ccc(NS(=O)(=O)c2ccc(OC)c(C)c2)cc1,.,.,.,.,.,.,/,/
CN(C)c1ccc(C(c2ccc(N(C)C)cc2)C(O)c2ccccc2)cc1 (centres undefined),.,.,.,.,.,.,/,/
C#CCn1c(S(=O)(=O)Cc2ccc(F)cc2)nc(-c2ccccc2)c1-c1ccccc1,.,8.7,.,.,.,.,22,16
COc1ccc(C(=O)N2CCCCC2c2cc(C(=O)Nc3ccc(OC)cc3C)no2)cc1 (centres undefined),.,.,.,.,.,.,/,/
CCCOC(=O)c1ccc(Oc2cn[nH]c2-c2ccc(OCC)cc2O)cc1,.,9.8,.,.,.,.,.,12
CN(Cc1ccccc1)C(=O)OCc1cn(Cc2ccc(F)c(F)c2)nn1,.,.,.,.,.,.,/,/
COc1ccc(C(=O)Nn2c(SCc3cccc([N+](=O)[O-])c3)nc3ccccc3c2=O)cc1,.,.,.,.,.,.,/,/
SMILES,PLCb3 inh,ADAM17 inh,DDE Tn6 FP inh,DDE Tn7 FP inh,PLC-gamma1 inh,ADAM10 inh,ADAM10 ctr,ADAM17 confirm
O=C(NCCC1CCCCN1S(=O)(=O)c1ccccc1)C(=O)Nc1ccc(F)cc1 (centres undefined),.,9.7,.,.,.,.,.,.
CCOC(=O)c1ccc(NC(=O)Cn2c(C)nc3c(sc(=S)n3CC)c2=O)cc1,.,.,.,.,.,.,/,/
COC(=O)C1=C(C)N(Cc2ccc(Cl)cc2)C(=S)NC1c1ccc(OC)cc1 (centres undefined),.,.,.,.,.,.,/,/
CCOC(=O)CSC1=C(C#N)C(c2ccc(F)cc2)C(C(C)=O)=C(C)N1 (centres undefined),.,9.9,.,.,.,.,.,.
CC(C)(C)OC(=O)NCCCc1ccc2c(c1)[C@]1(CCC[C@@H](OCc3ccccc3)[C@@H]1NC(=O)CCc1ccccc1)C(=O)N2Cc1ccccc1,.,.,.,.,.,.,/,/
O=C(CSc1nc2ccccc2c(=O)n1-c1ccccc1Cl)Nc1cccc(S(=O)(=O)N2CCOCC2)c1,.,9.5,.,.,.,.,.,13
CCN(CC(=O)Nc1c(F)cccc1F)C(=O)c1ccc(S(=O)(=O)N2CCC(C)CC2)cc1,.,10,.,.,.,.,.,.
COC(=O)C1CN(C2CC2)CCS(=O)(=O)N1Cc1cn(Cc2ccc(C)cc2)nn1 (centres undefined),.,.,.,.,.,.,/,/
N#Cc1ccc(CSc2nc3sc4c(c3c(=O)n2-c2ccc(Br)cc2)CCCC4)cc1,.,.,.,.,.,.,/,/
CN1CCC(NC(=O)c2ccncc2)CC1,.,.,.,.,.,.,/,/
COc1ccc(NC(=O)N(C)C[C@H]2Oc3ccc(NC(=O)Nc4ccc(C(F)(F)F)cc4)cc3C(=O)N([C@H](C)CO)C[C@@H]2C)cc1,.,8.7,.,.,.,.,36,18
Cc1ccc(NC(=O)c2cc(S(=O)(=O)NCCC3=CCCCC3)ccc2F)cc1,.,14,.,.,.,23,34,18
Cc1ccc(S(=O)(=O)/N=C2/NC(=O)/C(=C/c3cc([N+](=O)[O-])ccc3O)S2)cc1,.,8.6,.,.,.,.,.,.
CCC(C)N(C(=O)CN1C(=O)C2CCCCN2C(=O)c2ccccc21)C(C)CC (centres undefined),.,.,.,.,.,.,/,/
CC(=O)Nc1cccc(C(=O)OC(C)C(=O)N2CCc3ccccc32)c1 (centres undefined),.,.,.,.,.,.,/,/
